Compounds with a hit are over-represented: about 4% of the library has one in this group of screens.
FGF22 binding = FGF22 (human) thermal shift binding; actives 1.5% (n = 340,000); AID 651658; activity (Tm shift, normalised), % at 9.99 µM; recombinant FGF22 thermal shift, SYPRO orange fluorescence; percent of sucrose octasulfate shift, DMSO zero; Q9HCT0;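 active means mean Tm shift, scaled 0 neutral to 100 positive control, at about 1.3% or above, every replicate too, limit read from the data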
C2C12 statin = protects C2C12 myotubes from simvastatin toxicity; ATP luminescence, 48 h; scaled: DMSO 0, geranylgeraniol control 100; rescue of ATP level, % at 7.49 µM; actives 0.78% (n = 330,000);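 active means mean ATP rescue above about 67%, or every replicate alone reaching that limit, limit read from the data, passing the limit was not always enough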;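 further: myotubes were challenged with 10 µM simvastatin during compound exposure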
rRNA inh HTS = selective bacterial rRNA inhibition in E. coli; E. coli WT GFP vs humanized-ribosome RFP mutants, fluorescence, 24 h; active compounds read low; DMSO median 0, no signal -100; GFP signal change (wild-type ribosome), % (concentration not given with the values); actives 1.6% (n = 350,000); AID 720706;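 active means significant combined selectivity score with lowered wild-type GFP, culture density cut under 30%, mutant RFP and density less affected; inactive means any of these conditions unmet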
FN deposition inh = fibronectin deposition inhibition | AH1F fibroblasts, Alexa488-fibronectin deposition fluorescence, overnight | inhibition, % at 12.6 µM | actives 0.086% (n = 350,000) | AID 743247;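 active means mean inhibition across replicates of 30% or more, regardless of how many single replicates reach that level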;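 further: positive control wells lacked labelled fibronectin entirely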
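Material: AH1F fibroblast monolayer depositing Alexa488-labelled fibronectin into matrix / Amount: 10000 AH1F cells per well / Signal: fluorescence 485/525 nm / Medium: DMEM, 2% serum / Compound: single dose, pinned / Incubation: 1 h cell adhesion before compound, then overnight fibronectin incubation / Reagent: Alexa488-FN, 24 nM final / Read-out: inhibition of fibronectin deposition signal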
SIRT5 inh = sirtuin-5 (human) deacylase inhibition; Q9NXA8; inhibition, % at 15 µM; Purified SirT5, succinyl-peptide AMC, trypsin-coupled fluorescence; actives 1.1% (n = 330,000); in the data active means inhibition above about 15%
E-selectin induc = E-selectin induction on HUVECs | P16581 | actives 0.37% (n = 260,000) | AID 686992 | HUVEC E-selectin immunofluorescence imaging; normalized: neutral wells 0, TNF-alpha wells 100 | activation, % at 7.58 µM;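 active means mean E-selectin-positive cell signal at least 10% of the positive control, reached in at least 60% of replicates, without over 20% cell loss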
Target sequence (P16581 whole entry, looked up): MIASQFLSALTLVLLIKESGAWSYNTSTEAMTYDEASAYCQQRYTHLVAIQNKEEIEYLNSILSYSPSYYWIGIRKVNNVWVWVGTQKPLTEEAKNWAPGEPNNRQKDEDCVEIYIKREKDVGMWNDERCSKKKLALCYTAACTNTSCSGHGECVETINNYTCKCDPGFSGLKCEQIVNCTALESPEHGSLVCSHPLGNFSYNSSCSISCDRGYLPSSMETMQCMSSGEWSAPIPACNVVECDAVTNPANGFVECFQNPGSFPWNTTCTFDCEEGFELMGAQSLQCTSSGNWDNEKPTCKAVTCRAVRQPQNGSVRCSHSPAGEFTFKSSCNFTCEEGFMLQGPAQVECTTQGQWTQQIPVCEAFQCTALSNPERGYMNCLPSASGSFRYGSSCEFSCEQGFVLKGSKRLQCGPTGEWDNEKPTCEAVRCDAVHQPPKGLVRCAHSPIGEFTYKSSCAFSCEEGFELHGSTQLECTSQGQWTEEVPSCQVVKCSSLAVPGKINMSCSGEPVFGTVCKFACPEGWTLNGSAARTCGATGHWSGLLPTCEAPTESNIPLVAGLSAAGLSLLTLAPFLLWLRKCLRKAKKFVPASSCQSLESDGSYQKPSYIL
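material = human umbilical vein endothelial cells (HUVEC), E-selectin induction | quantity = 3,000 cells/well | medium = EGM-2 growth medium on 0.1% gelatin-coated wells | technique = immunofluorescence imaging | read-out basis = % PE-positive cells | control set = TNF-alpha positive control, DMSO neutral control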
The depositor's hits bear a star; x = no result shown.

SMILES	FGF22 binding	C2C12 statin	rRNA inh HTS	FN deposition inh	SIRT5 inh	E-selectin induc
CC1=Nc2ccccc2/C1=C/c1c(N)n2c(S(=O)(=O)C(C)C)nsc2nc1=O	x	6.6	-34.7	1.1	x	x
CC(=O)NC1(C(F)(F)F)NC(=O)N(CCc2ccccc2)C1=O (stereo not given)	-0.1	-18.2	18.7	-2.2	-4.3	x
OC[C@H]1[C@H](c2ccc(-c3cccnc3)cc2)[C@@H]2CN(Cc3ccccn3)CCCCN12	x	-10.2	0.6	-4.7	-1.8	0.4
COC(=O)c1ccc(-n2c(C)ccc2-c2ccccc2)cc1	0.2	2.1	-22.1*	x	0.9	x
Clc1ccc2nc(CSc3nncn3-c3ccccc3)cn2c1	x	1.7	x	-1.4	x	x
CCCCN1C(=O)NC(NC(C)=O)(C(F)(F)F)C1=O (stereo not given)	x	105.4*	x	x	x	x
O=C(CSc1ccncc1)Nc1ccc2ccccc2c1	0.0	x	-31.3*	-3.8	-6.5	19.1
Cc1ccc(/C=C/C(=O)O)cc1S(=O)(=O)Nc1ccccc1C(=O)O	43.5*	-1.3	30.3	x	-0.1	1.6
O=C(/C=C\Nc1ccc(S(=O)(=O)Nc2ncccn2)cc1)c1cccc2ccccc12	-0.2	x	-20.1*	1.6	1.6	x
CC1=[N+](C)N(c2ccccc2)C(=O)C1N=Cc1c(Cl)cccc1Cl (stereo not given)	43.2*	x	x	-5.9	-4.8	x
COCCNC(=O)C[C@@H]1C[C@@H]2c3cc(NS(=O)(=O)c4ccccc4)ccc3O[C@@H]2[C@@H](CO)O1	0.1	-4.6	3.7	x	-2.2	-0.2
COc1ccc(C)cc1C(=O)C1CC(C(=O)O)C(C)(C)C1C (stereo not given)	x	104.2*	x	x	x	x
C[C@@H]1CN([C@H](C)CO)C(=O)c2cccc(NS(=O)(=O)c3cn(C)cn3)c2O[C@@H]1CN(C)Cc1ccc(Cl)c(Cl)c1	0.1	29.1	-1.0	x	-2.8	66.8*
O=S1(=O)CCN2C(c3ccco3)=CSC2=N1	x	104.0*	x	x	x	x
CN(C)S(=O)(=O)c1ccc(C(=O)NCCOc2ccc(F)cc2)cc1	-0.1	146.0*	-7.5	x	-2.6	x
CC1CCN(c2nc(-c3cccnc3)nc3scc(-c4ccccc4)c23)CC1	0.3	x	8.2	0.6	-1.5	x
O=C(Cc1ccccc1)Nc1ccccc1N1CCN(c2ccccc2)CC1	0.1	41.0	-22.7*	x	-0.3	x
CCc1cc2c(=O)[nH]c(Cc3ccccc3)nc2s1	x	16.8	x	x	x	x
Oc1[nH]c2ccccc2c1N=NC(=S)NCC1CCCO1 (stereo not given)	-0.3	x	-18.5	4.7	x	x
COc1ccc(NC(=O)N(C)C[C@H]2Oc3ccc(NC(=O)CCCCCC(=O)Nc4ccccc4N)cc3CC(=O)N([C@@H](C)CO)C[C@H]2C)cc1	0.0	-11.5	0.4	x	x	31.9*
Cc1nc2sc(C(c3ccco3)N3CCN(c4cccc(Cl)c4)CC3)c(O)n2n1 (stereo not given)	x	14.3	-38.9*	-5.3	x	x
COc1ccc(Br)c(-c2nnc(CS(=O)(=O)c3ccccc3)o2)c1	0.0	3.2	-4.6	-3.8	x	0.0
CCCNC(=O)N[C@H]1C=C[C@H](CC(=O)NC2CCC2)O[C@@H]1CO	0.0	-8.0	1.6	-3.5	-0.9	-0.2
COc1cccc(C(=O)NN2CC(O)=C(c3nc4ccccc4s3)C2=N)c1	0.7	-10.2	8.0	5.3	4.4	x
COc1ccc(N(C(=O)c2snc(C(N)=O)c2N)C(C(=O)NC2CCCCC2)c2ccc(C)o2)cc1 (stereo not given)	0.1	74.7*	5.7	4.9	-6.3	-0.2
SMILES	FGF22 binding	C2C12 statin	rRNA inh HTS	FN deposition inh	SIRT5 inh	E-selectin induc
CO[C@H]1CN(C)C(=O)c2cc(NC(=O)Cc3ccccc3)ccc2OC[C@H](C)N(C(C)=O)C[C@@H]1C	0.0	-9.7	1.4	27.2	-0.1	0.3
O=C(Nc1ccc(F)cc1)N1CC(=O)N2[C@H](CO)[C@H](c3ccc(-c4ccccc4)cc3)[C@H]2C1	x	x	-8.2	-5.3	0.4	0.4
CN1/C(=C/C(=S)NC(=O)C2CCC2)C(C)(C)c2ccccc21	0.2	-24.0	-27.1	x	15.0*	x
Cc1cccc(S(=O)(=O)N(C)C[C@H]2OCc3ccccc3-c3c(n(C)c4ccccc34)C(=O)N([C@H](C)CO)C[C@@H]2C)c1	0.0	x	1.7	-2.4	3.5	-0.2
CN(C)c1ccc(C2Nc3ccccc3C(=O)N2NS(C)(=O)=O)cc1 (stereo not given)	0.0	5.6	9.9	-0.7	31.4*	-0.1
O=C(Nc1ccc(N2CCN(C(=O)c3ccco3)CC2)cc1)c1ccc(F)cc1	x	10.1	x	2.4	x	x
COc1cccc(-c2cnc3c(c2)C(=O)N([C@H](C)CO)C[C@@H](C)[C@H](CN(C)C(=O)CN(C)C)O3)c1	0.1	9.4	4.5	x	-4.0	0.0
O=C(C[C@@H]1CC[C@@H]2[C@H](COC[C@H](O)CN2C(=O)c2cc(Cl)cc(Cl)c2)O1)N1CCc2ccccc2C1	-0.3	90.9*	1.0	13.3	x	0.2
CC(=O)c1ccc(N2CCN(C(=O)CCCn3c(=O)[nH]c4ccccc4c3=O)CC2)cc1	43.2*	x	-6.4	-4.7	-0.8	x
C[C@H]1CN([C@@H](C)CO)C(=O)c2ccccc2-c2ccccc2CO[C@@H]1CN(C)C(=O)Nc1ccc(F)cc1	x	x	-4.4	12.1	x	x
C[C@@H]1CN([C@H](C)CO)C(=O)c2c(c3ccccc3n2C)-c2ccccc2CO[C@@H]1CN(C)S(=O)(=O)c1cccc(C#N)c1	0.3	21.3	3.9	11.2	1.5	-0.3
Cc1onc(-c2ccccc2)c1C(=O)OCC(=O)Nc1ccc2c(c1)OCO2	x	101.8*	x	3.3	x	x
CC12CCCC(C(C#N)C(N)=O)(C1)NC(=O)C2C#N (stereo not given)	-0.1	4.4	5.9	-1.4	19.8*	-0.1
COc1cc(C)cc(C(=O)C=Cc2ccccc2)c1O	0.2	5.7	-52.1*	9.7	x	0.2
